Experimental data from ChEMBL document CHEMBL1146655, “Novel thrombin inhibitors incorporating weakly basic heterobicyclic P1-arginine mimetics: optimization via modification of P1 and P3 moieties” (Bioorg Med Chem Lett, 2004).

Assays:
Serine protease 1 = molecular target: T1, Serine protease 1 (Bos taurus, UniProt P00760); assay: In vitro inhibition of bovine trypsin.
T1 sequence (P00760 whole entry): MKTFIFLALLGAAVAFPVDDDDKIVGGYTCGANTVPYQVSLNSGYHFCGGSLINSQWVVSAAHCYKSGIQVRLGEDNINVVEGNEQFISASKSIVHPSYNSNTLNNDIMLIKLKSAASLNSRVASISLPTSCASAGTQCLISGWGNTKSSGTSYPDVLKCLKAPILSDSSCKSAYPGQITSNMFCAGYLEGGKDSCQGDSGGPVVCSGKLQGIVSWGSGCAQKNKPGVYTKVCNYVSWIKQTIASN
Summary of the method: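 Amidolytic assay of thrombin, trypsin and factor Xa activity with chromogenic substrates. Ki was derived by the Cheng–Prusoff relation from IC50, or from reaction velocity equations with and without inhibitor using the substrate Km. Thrombin-over-trypsin selectivity was taken as the ratio Ki(trypsin)/Ki(thrombin).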

[1] = Concentration required to double the activated partial thromboplastin time in human plasma; format: functional
[2] = Concentration required to double the prothrombin time in human plasma; format: functional
[3] = Concentration required to double the thrombin time in human plasma; format: functional
[4] = Selectivity for inhibition of thrombin over trypsin.
Summary of the method: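 Ratio Ki(trypsin)/Ki(thrombin). Both Ki values came from chromogenic-substrate amidolytic assays, each derived by Cheng–Prusoff from IC50 or from velocity equations with and without inhibitor using the relevant Km.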

Prothrombin = Prothrombin (Homo sapiens, UniProt P00734); assay: In vitro inhibition of human thrombin.
Coagulation factor X = Coagulation factor X (Homo sapiens, UniProt P00742); assay: In vitro inhibition of Coagulation factor Xa.
Summary of the method: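 Amidolytic assay with a chromogenic substrate for factor Xa. Ki was derived by the Cheng–Prusoff relation from IC50 values, or from velocity equations with and without inhibitor using the substrate Km.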

[5] = Dissociation constant was evaluated; format: physicochemical

Sequence of Coagulation factor X (P00742 41-179 limits assumed): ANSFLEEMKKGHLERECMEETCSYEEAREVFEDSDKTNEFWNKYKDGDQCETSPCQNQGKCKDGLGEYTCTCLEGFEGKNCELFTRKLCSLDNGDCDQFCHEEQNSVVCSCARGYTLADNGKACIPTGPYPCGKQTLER
Sequence of Coagulation factor X (P00742 235-488 limits assumed): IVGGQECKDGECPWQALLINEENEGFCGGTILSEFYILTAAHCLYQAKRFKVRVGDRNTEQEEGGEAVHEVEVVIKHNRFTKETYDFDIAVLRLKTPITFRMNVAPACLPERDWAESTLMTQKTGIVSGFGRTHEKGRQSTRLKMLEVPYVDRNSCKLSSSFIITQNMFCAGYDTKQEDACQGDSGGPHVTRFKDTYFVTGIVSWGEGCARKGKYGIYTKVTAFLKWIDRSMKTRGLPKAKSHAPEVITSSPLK

SMILES	Ki (Serine protease 1) [µM]	2x APTT [1] [µM]	PT [2] [µM]	TT [3] [µM]	Selectivity [4]	Ki (Prothrombin) [µM]	Ki (Coagulation factor X) [µM]	pKa [5]
Cc1ccc(NS(=O)(=O)Cc2ccccc2)c(=O)n1CC(=O)NCC1CCc2n[nH]cc2C1 (stereo not given)	> 500	20.5	30.6	5.2	> 2940	–	–	–
Cc1ccc(NS(=O)(=O)Cc2ccccc2)c(=O)n1CC(=O)NC1CCc2nc(N)sc2C1 (stereo not given)	–	36.5	41.4	6.6	2170	0.12	92	–
CCCS(=O)(=O)Nc1ccc(C)n(CC(=O)NC2CCc3nc(N)sc3C2)c1=O (stereo not given)	64.3	–	–	–	28	2.3	200	6.1
Cc1ccc(NS(=O)(=O)Cc2ccc(F)cc2)c(=O)n1CC(=O)NCC1CCc2n[nH]cc2C1 (stereo not given)	258	15.8	34	3.9	1720	0.149	314	4
Cc1ccc(NS(=O)(=O)Cc2ccccc2)c(=O)n1CC(=O)N[C@@H]1CCc2nc(N)sc2C1	263	9.52	–	–	3700	0.071	225	6.1
CCCCS(=O)(=O)Nc1ccc(C)n(CC(=O)NC2CCc3nc(N)sc3C2)c1=O (stereo not given)	–	–	–	–	38	1.34	179	6.1
Cc1ccc(NS(=O)(=O)Cc2ccccc2)c(=O)n1CC(=O)N[C@H]1CCc2nc(N)sc2C1	–	–	–	–	253	1.16	371	6.1
Cc1ccc(NS(=O)(=O)Cc2ccc(F)cc2)c(=O)n1CC(=O)N[C@@H]1CCc2nc(N)sc2C1	> 700	20.1	–	–	> 9090	0.077	> 500	6.1
Cc1ccc(CS(=O)(=O)Nc2ccc(C)n(CC(=O)NC3CCc4nc(N)sc4C3)c2=O)cc1 (stereo not given)	246	31.3	56	12	2460	0.1	80	6.1
CCCS(=O)(=O)Nc1ccc(C)n(CC(=O)NCC2CCc3nc(N)sc3C2)c1=O (stereo not given)	–	–	–	–	–	3.8	–	6.5
Cc1ccc(NS(=O)(=O)Cc2ccc(F)cc2)c(=O)n1CC(=O)NC1CCc2nc(N)sc2C1 (stereo not given)	> 800	28.7	57.7	5.1	> 8000	0.1	> 300	6.1
Cc1ccc(NS(=O)(=O)Cc2cccc(C(F)(F)F)c2)c(=O)n1CC(=O)NCC1CCc2n[nH]cc2C1 (stereo not given)	425	447	293	36.6	757	0.562	252	4
Cc1ccc(NS(=O)(=O)Cc2cccc(C(F)(F)F)c2)c(=O)n1CC(=O)NC1CCc2nc(N)sc2C1 (stereo not given)	> 200	428	435	125	> 300	–	81	6.1
Cc1ccc(NS(=O)(=O)Cc2ccc(F)cc2Cl)c(=O)n1CC(=O)NC1CCc2nc(N)sc2C1 (stereo not given)	1920	94	–	93.8	–	0.157	69	6.1
Cc1ccc(CS(=O)(=O)Nc2ccc(C)n(CC(=O)NCC3CCc4n[nH]cc4C3)c2=O)cc1 (stereo not given)	> 300	18.8	26.8	3.4	> 2900	0.102	228	4
Cc1ccc(NS(=O)(=O)Cc2ccc(F)cc2Cl)c(=O)n1CC(=O)NCC1CCc2n[nH]cc2C1 (stereo not given)	> 300	50	120	10.8	> 1910	0.157	75	4
Cc1ccc(NS(=O)(=O)Cc2ccc(F)cc2)c(=O)n1CC(=O)NC1CCc2c(sc(=N)n2N)C1 (stereo not given)	8.06	22.6	–	–	201	0.022	131	3.17
Cc1ccc(NS(=O)(=O)Cc2ccccc2)c(=O)n1CC(=O)NC1CCc2c(sc(=N)n2N)C1 (stereo not given)	2.71	2.4	–	–	65	0.042	> 200	3.17
Cc1ccc(NS(=O)(=O)Cc2ccc(F)cc2)c(=O)n1CC(=O)N[C@H]1CCc2nc(N)sc2C1	> 700	–	–	–	> 123	–	176	6.1
